Source: ChEMBL document CHEMBL4480456, “Potentially Cardiotoxic Diterpenoid Alkaloids from the Roots of Aconitum carmichaelii” (J Nat Prod, 2019)

Columns and labels:
H9c2 [1] = assay: Cytotoxicity against rat H9c2 cells assessed as reduction in cell viability after 24 hrs by MTT assay; assay type: cell-based; settings: H9c2, 24 h
Method in brief: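 H9c2 cells cultured in DMEM with 10% FBS, penicillin/streptomycin/glutamine at 37 °C, 5% CO2. Seeded 1 × 10^5 cells/well, grown 24 h, then exposed to compounds for 24 h. The compounds came from 80 mM DMSO stocks diluted in complete medium to a series of concentrations. MTT added for 4 h, formazan dissolved in DMSO, OD read at 490 nm. Inhibition % taken against a cell-free medium blank. At least three experiments.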

H9c2 [2] = assay: Induction of apoptosis in rat H9c2 cells at 40 uM after 24 hrs by DAPI/annexin V-FITC/PI double staining-based assay; assay type: cell-based; settings: h9c2, 24 h
Method in brief: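 H9c2 cells in imaging plates exposed 24 h, PBS-washed, stained 30 min with annexin V-FITC and PI. Then fixed in 4% paraformaldehyde 15 min and DAPI-labelled 20 min. High-content imaging on In Cell Analyzer 6000 quantified nuclear size and annexin V-FITC and PI intensities. Means ± SD, three independent experiments.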

H9c2 [3] = assay: Disruption of mitochondrial membrane potential in rat H9c2 cells at 40 uM after 24 hrs by rhodamine 123 staining-based assay; assay type: ADME, cell-based; settings: h9c2, 24 h
Method in brief: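 H9c2 cells in imaging plates exposed 24 h, PBS-washed and stained 30 min with rhodamine 123. Then fixed in 4% paraformaldehyde 15 min and counterstained with DAPI 20 min. Rh123 intensity quantified by high-content imaging on In Cell Analyzer 6000. Means ± SD, three independent experiments.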

H9c2 [4] = assay: Increase in intracellular calcium levels in rat H9c2 after 30 to 430 secs by FLIPR assay; assay type: ADME, cell-based
Method in brief: (§1)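 H9c2 cells seeded at 1 × 10^5 cells/well and grown to confluency. Medium replaced by HBSS with 20 mM HEPES, then loaded with calcium-sensitive dye (Calcium 6 kit) for 2 h at 37 °C. Compounds freshly prepared in HBSS/HEPES were added and fluorescence was read on FLIPR. ΔF/F0 taken as peak amplitude change over initial intensity. Means ± SD, three independent experiments.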

H9c2 [5] = assay: Increase in intracellular calcium levels in rat H9c2 at 80 uM after 30 to 430 secs by FLIPR assay; assay type: ADME, cell-based; settings: h9c2, 80 µM; method in brief: as §1
H9c2 [6] = assay: Induction of membrane potential in rat H9c2 cells after 50 to 650 secs by FLIPR assay; assay type: cell-based
Method in brief: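 H9c2 cells seeded at 1 × 10^5 cells/well and grown to confluency. Switched to HBSS with 20 mM HEPES and loaded with blue membrane-potential dye for 30 min at 37 °C. Compounds freshly prepared in HBSS/HEPES were added and fluorescence was read on FLIPR. ΔF/F0 taken as peak change over initial intensity. Means ± SD, three independent experiments.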

With COC[C@]12CN(C)[C@H]3[C@@H]4[C@H](OC)[C@H]1[C@@]3([C@@H](OC)C[C@H]2O)[C@]1(O)C[C@@]2(O)[C@H](OC(=O)c3ccccc3)[C@@H]1[C@]4(OC(=O)c1ccccc1)[C@@H](O)[C@@H]2OC as the compound, how does the IC50 (H9c2 [1]) read?
Its IC50 is > 100 µM.

With C=C1[C@@H](O)[C@@]23C[C@H]4[C@@H]5[C@@]6(C)CCC[C@@]57[C@@H]2C[C@@H]1[C@H](O)[C@@H]3[C@H]7N4[C@H]6O as the compound, how does the IC50 (H9c2 [1]) read?
The IC50 was > 100 µM.

With CCN1C[C@]2(COC)[C@H](O)C[C@H](OC)[C@@]34[C@@H]5C[C@@]6(O)[C@H](OC(=O)c7ccccc7)[C@@H]5[C@@](OC)([C@@H]([C@H](OC)[C@H]23)[C@H]14)[C@@H](O)[C@@H]6OC as the compound, how does the IC50 (H9c2 [1]) read?
Its IC50 is 68.4 µM.

CCN1C[C@]2(COC)CC[C@H](OC)[C@@]34[C@@H]5C[C@@H]6[C@@H](OC)[C@H](O)[C@@](OC)([C@H]5[C@H]6OC(=O)c5ccccc5)[C@@H](C[C@H]23)[C@H]14 was tested. Which IC50 (H9c2 [1]) did it give?
Its IC50 is > 100 µM.

CCCCO[C@]12[C@H]3[C@@H](OC(=O)c4ccccc4)[C@](O)(C[C@H]3[C@@]34[C@@H](OC)C[C@@H](O)[C@@]5(COC)CN(C)[C@H]3[C@@H]1[C@H](OC)[C@H]54)[C@@H](OC)[C@@H]2O was tested. Which Activity (H9c2 [2]) did it give?
The Activity was “Toxic”.

What about the IC50 (H9c2 [1]) of the same compound?
The IC50 was 27 µM.

And the Activity (H9c2 [3])?
Its Activity is “Toxic”.

For CCN1C[C@]2(COC)[C@H](O)C[C@H](OC)[C@]34[C@@H]1[C@H]([C@H](OC)[C@H]23)[C@]1(OC(=O)c2ccccc2)[C@H]2[C@@H](OC(=O)c3ccccc3)[C@](O)(C[C@]24O)[C@@H](OC)[C@@H]1O, which IC50 (H9c2 [1]) is on record?
The IC50 was > 100 µM.

COC[C@@]12CC[C@H](OC)[C@@]34[C@@H]5C[C@@]6(O)[C@H](OC(=O)c7ccccc7)[C@@H]5[C@@](OC(=O)c5ccccc5)([C@@H]([C@H](OC)[C@H]13)[C@@H]4N(C)C2)[C@@H](O)[C@@H]6OC was tested. Which IC50 (H9c2 [1]) did it give?
The IC50 was 44.3 µM.

With COC[C@@]12CC[C@H](OC)[C@@]34[C@@H]5C[C@@]6(O)[C@H](OC(=O)c7ccccc7)[C@@H]5[C@@](OC(C)=O)([C@@H]([C@H](OC)[C@H]13)[C@@H]4N(C)C2)[C@@H](O)[C@@H]6OC as the compound, how does the Activity (H9c2 [4]) read?
The Activity was “Toxic”.

What about the Activity (H9c2 [2]) of the same compound?
The Activity was “Non-Toxic”.

What about the Activity (H9c2 [3]) of the same compound?
Its Activity is “Toxic”.

How did the IC50 (H9c2 [1]) turn out when CCN1C[C@]2(COC)CC[C@H](OC)[C@@]34[C@@H]5C[C@@]6(O)[C@H](OC(=O)c7ccccc7)[C@@H]5[C@](OC)([C@@H](O)[C@@H]6OC)[C@@H](C[C@H]23)[C@H]14 was run?
Its IC50 is > 100 µM.

With CCCCO[C@]12[C@H]3[C@@H](OC(=O)c4ccccc4)[C@](O)(C[C@H]3[C@@]34[C@@H](OC)CC[C@@]5(COC)CN(CC)[C@H]3[C@@H]1[C@H](OC)[C@H]54)[C@@H](OC)[C@@H]2O as the compound, how does the Activity (H9c2 [5]) read?
The Activity was “Toxic”.

And the Activity (H9c2 [2])?
The Activity was “Toxic”.

What about the IC50 (H9c2 [1]) of the same compound?
Its IC50 is 19.2 µM.

What about the Activity (H9c2 [3]) of the same compound?
Its Activity is “Toxic”.

What about the Activity (H9c2 [6]) of the same compound?
Its Activity is “Dose-dependent effect”.

CCCCO[C@]12[C@H]3[C@@H](OC(=O)c4ccccc4)[C@](O)(C[C@H]3[C@@]34[C@@H](OC)C[C@@H](O)[C@@]5(COC)CN(CC)[C@H]3[C@@H]1[C@H](OC)[C@H]54)[C@@H](OC)[C@@H]2O was tested. Which Activity (H9c2 [5]) did it give?
The Activity was “Toxic”.

And the IC50 (H9c2 [1])?
The IC50 was 21.2 µM.

And the Activity (H9c2 [6])?
The Activity was “Dose-dependent effect”.

With CCN1C[C@]2(COC)CC[C@H](OC)[C@@]34[C@@H]5C[C@@]6(O)[C@H](OC(=O)c7ccccc7)[C@@H]5[C@@](OC)([C@@H]([C@H](OC)[C@H]23)[C@H]14)[C@@H](O)[C@@H]6OC as the compound, how does the IC50 (H9c2 [1]) read?
The IC50 was 95.6 µM.

For C=C1[C@@H](O)[C@@]23C[C@H]4[C@@H]5[C@@]6(C)CCC[C@@]57[C@@H]2C[C@@H]1[C@H](OC(C)=O)[C@@H]3[C@H]7N4[C@H]6O, which IC50 (H9c2 [1]) is on record?
Its IC50 is > 100 µM.

What does the source list for COC[C@]12CN(C)[C@H]3[C@@H]4[C@H](OC)[C@H]1[C@@]3([C@@H](OC)C[C@H]2O)[C@@H]1C[C@@]2(O)[C@H](OC(=O)c3ccccc3)[C@@H]1[C@]4(OC(C)=O)[C@@H](O)[C@@H]2OC?
Activity (H9c2 [4]): Toxic; Activity (H9c2 [2]): Non-Toxic; Activity (H9c2 [3]): Toxic

For COC[C@]12CN(C)[C@H]3[C@@H]4[C@H](OC)[C@H]1[C@@]3([C@@H](OC)C[C@H]2O)[C@@H]1C[C@@]2(O)[C@H](OC(=O)c3ccccc3)[C@@H]1[C@]4(OC(=O)c1ccccc1)[C@@H](O)[C@@H]2OC, which IC50 (H9c2 [1]) is on record?
Its IC50 is 12.9 µM.
